{
  "source": "ChEMBL document CHEMBL3797028",
  "about": "“Novel S1P1 receptor agonists - Part 4: Alkylaminomethyl substituted aryl head groups” (Eur J Med Chem, 2016)",
  "key": {"[1]": {"assay": "Plasma concentration in Wistar rat at 10 mg/kg administered as single dose through oral gavage after 24 hrs by LC-MS/MS analysis", "assay_type": "ADME, organism-based", "how_it_was_run": "(§1)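 Single oral gavage dose to male Wistar rats in DMSO/7.5% succinylated gelatine (final 5% DMSO). Blood was drawn into EDTA at the lymphocyte-count timepoints. Plasma was prepared at 3000 g for 10 min at 4 °C and analysed by LC-MS/MS after protein precipitation.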"}, "[2]": {"assay": "Fraction unbound in Wistar rat liver microsomes incubated for 6 hrs by LC-MS/MS based equilibrium dialysis method", "assay_type": "ADME", "how_it_was_run": "(§2)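 Rapid equilibrium dialysis was run on a shaker for 6 h at 37 °C. The donor side held rat plasma (pH 7.2–7.6) or 1 mg/mL rat liver microsomes in phosphate buffer pH 7.4. The receiver side held phosphate buffer pH 7.4. Both sides were measured by LC-MS/MS to give free fraction and recovery.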"}, "[3]": {"tested_on": "Rattus norvegicus", "assay": "Change in circulating lymphocyte count in Wistar rat at 1 mg/kg administered as single dose through oral gavage after 6 hrs relative to control", "assay_type": "functional", "how_it_was_run": "(§3)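 Male Wistar rats (RccHan:WIST; n = 6) were given a single oral gavage dose of compound in DMSO plus 7.5% succinylated gelatine (final 5% DMSO). Blood lymphocytes were counted just before dosing and at later timepoints. Percent change was calculated per animal relative to the pre-dose value and compared with a vehicle-treated group, reported as the mean. A ±15% change was treated as baseline, and a reduction of about 60% or more as maximal.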"}, "[4]": {"tested_on": "Rattus norvegicus", "assay": "Change in circulating lymphocyte count in Wistar rat at 10 mg/kg administered as single dose through oral gavage after 24 hrs relative to control", "assay_type": "functional", "how_it_was_run": "as §3"}, "[5]": {"assay": "Total plasma concentration in Wistar rat at 10 mg/kg administered as single dose through oral gavage after 6 hrs by LC-MS/MS analysis", "assay_type": "ADME, organism-based", "how_it_was_run": "(§4)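 Male Wistar rats (n = 2 per timepoint) were dosed orally at 10 mg/kg. At 2, 6 and 24 h they were anaesthetised with 5% isoflurane and sacrificed, and blood was taken for plasma. The brain was perfused via the carotid with 10 mL 0.9% NaCl, removed, and homogenised in an equal volume of ice-cold 0.1 M Na-phosphate pH 7.4. Samples were assayed by LC-MS/MS against blank-brain calibration. Brain/plasma ratio was calculated from these values, reported as the mean of 2.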"}, "[6]": {"tested_on": "Plasma", "assay": "Plasma concentration in Wistar rat at 3 mg/kg administered as single dose through oral gavage after 72 hrs by LC-MS/MS analysis", "assay_type": "ADME, organism-based", "conditions": "in vivo, BLD = below limit of detection", "how_it_was_run": "as §1"}, "[7]": {"assay": "Total plasma concentration in Wistar rat at 10 mg/kg administered as single dose through oral gavage after 24 hrs by LC-MS/MS analysis", "assay_type": "ADME, organism-based", "how_it_was_run": "as §4"}, "[8]": {"target": "Sphingosine 1-phosphate receptor 5 (Homo sapiens, UniProt Q9H228)", "sequence (Q9H228 whole entry)": "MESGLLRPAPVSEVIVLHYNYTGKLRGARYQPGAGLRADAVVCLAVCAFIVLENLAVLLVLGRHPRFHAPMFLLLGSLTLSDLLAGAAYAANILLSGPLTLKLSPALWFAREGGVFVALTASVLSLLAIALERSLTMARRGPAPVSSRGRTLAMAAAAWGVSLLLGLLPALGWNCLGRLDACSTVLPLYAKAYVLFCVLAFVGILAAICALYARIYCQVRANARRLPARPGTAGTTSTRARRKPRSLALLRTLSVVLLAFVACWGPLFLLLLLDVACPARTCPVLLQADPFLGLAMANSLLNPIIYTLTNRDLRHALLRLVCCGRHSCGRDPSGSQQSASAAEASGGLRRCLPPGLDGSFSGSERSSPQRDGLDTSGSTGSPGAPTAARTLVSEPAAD", "assay": "Agonist activity at S1PR5 (unknown origin)"}, "[9]": {"assay": "Fraction unbound in Wistar rat plasma incubated for 6 hrs by LC-MS/MS based equilibrium dialysis method", "assay_type": "ADME, cell-free", "how_it_was_run": "as §2"}, "[10]": {"target": "Sphingosine 1-phosphate receptor 1 (Homo sapiens, UniProt P21453)", "sequence (P21453 whole entry)": "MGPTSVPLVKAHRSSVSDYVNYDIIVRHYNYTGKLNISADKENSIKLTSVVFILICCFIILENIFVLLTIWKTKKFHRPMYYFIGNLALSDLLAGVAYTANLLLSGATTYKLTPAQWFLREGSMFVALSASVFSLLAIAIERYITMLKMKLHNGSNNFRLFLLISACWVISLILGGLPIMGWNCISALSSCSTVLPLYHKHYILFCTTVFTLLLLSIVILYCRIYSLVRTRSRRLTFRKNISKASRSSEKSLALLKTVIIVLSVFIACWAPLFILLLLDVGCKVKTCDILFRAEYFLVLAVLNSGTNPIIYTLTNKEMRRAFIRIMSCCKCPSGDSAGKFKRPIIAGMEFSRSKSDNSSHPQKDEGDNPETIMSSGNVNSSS", "assay": "Agonist activity at human recombinant S1PR1 expressed in CHO cell membranes assessed as [35S]GTPgammaS binding preincubated for 30 mins followed by [35S]GTPgammaS addition measured after 1 hr by topcount analysis"}, "[11]": {"assay": "Total plasma concentration in Wistar rat at 10 mg/kg administered as single dose through oral gavage after 2 hrs by LC-MS/MS analysis", "assay_type": "ADME, organism-based", "how_it_was_run": "as §4"}, "[12]": {"assay": "Apparent intrinsic clearance in Wistar rat liver microsomes at 1 uM after 2.5 to 15 mins by LC-MS/MS analysis in presence of NADPH", "assay_type": "ADME", "conditions": "read-out: CLH(app)", "how_it_was_run": "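Compound at 1 uM starting concentration was depleted by 0.5 mg/mL rat liver microsomes in 100 mM sodium phosphate pH 7.4 at 37 °C, with shaking under air. Reactions were started with an NADPH-regenerating system. Samples were taken at 0, 2.5, 5, 10 and 15 min, quenched in ice-cold methanol and analysed by LC-MS/MS. CLint,app came from first-order decay fitting.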"}, "[13]": {"assay": "Plasma concentration in Wistar rat at 3 mg/kg administered as single dose through oral gavage after 24 hrs by LC-MS/MS analysis", "assay_type": "ADME, organism-based", "how_it_was_run": "as §1"}, "[14]": {"assay": "Plasma concentration in Wistar rat at 1 mg/kg administered as single dose through oral gavage after 24 hrs by LC-MS/MS analysis", "assay_type": "ADME, organism-based", "how_it_was_run": "as §1"}, "[15]": {"assay": "Plasma concentration in Wistar rat at 10 mg/kg administered as single dose through oral gavage after 6 hrs by LC-MS/MS analysis", "assay_type": "ADME, organism-based", "how_it_was_run": "as §1"}, "[16]": {"assay": "Plasma concentration in Wistar rat at 1 mg/kg administered as single dose through oral gavage after 3 hrs by LC-MS/MS analysis", "assay_type": "ADME, organism-based", "how_it_was_run": "as §1"}, "[17]": {"assay": "Total brain concentration in Wistar rat at 10 mg/kg administered as single dose through oral gavage after 24 hrs by LC-MS/MS analysis", "assay_type": "ADME, organism-based", "conditions": "read-out: Drug uptake", "how_it_was_run": "as §4"}, "[18]": {"tested_on": "Rattus norvegicus", "assay": "Change in circulating lymphocyte count in Wistar rat at 1 mg/kg administered as single dose through oral gavage after 3 hrs relative to control", "assay_type": "functional", "how_it_was_run": "as §3"}, "[19]": {"tested_on": "Rattus norvegicus", "assay": "Change in circulating lymphocyte count in Wistar rat at 10 mg/kg administered as single dose through oral gavage after 6 hrs relative to control", "assay_type": "functional", "how_it_was_run": "as §3"}, "[20]": {"assay": "Apparent oral clearance in Wistar rat plasma at 1 to 10 mg/kg administered through gavage by LC-MS/MS analysis", "assay_type": "ADME, organism-based", "how_it_was_run": "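Male Wistar rats received a single oral gavage dose of compound dissolved in DMSO and added to 7.5% succinylated gelatine in water (final 5% DMSO). EDTA plasma was spun at 3000 g for 10 min at 4 °C and analysed by LC-MS/MS after protein precipitation. Oral clearance was estimated from the plasma concentration–time data. In vivo intrinsic clearance used the well-stirred liver model, assuming complete absorption.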"}, "[21]": {"organism": "Rattus norvegicus", "assay": "Intrinsic clearance in rat liver microsomes scaled to body weight", "conditions": "in vitro"}},
  "data": [
    {"compound": "CCc1cc(-c2noc(-c3cc(C)c(CN(C)CC(C)C)s3)n2)cc(C)c1OC[C@@H](O)CNC(=O)CO", "values": [
      {"measurement": "concentration at 24 h", "setting": "[1]", "result": 92, "unit": "ng/mL"},
      {"measurement": "fraction unbound at 6 h", "setting": "[2]", "result": 0.002},
      {"measurement": "Activity", "setting": "[3]", "result": -46, "unit": "%"},
      {"measurement": "Activity", "setting": "[4]", "result": -70, "unit": "%"},
      {"measurement": "concentration at 6 h", "setting": "[5]", "result": 622, "unit": "ng/mL"},
      {"measurement": "Cp", "setting": "[6]", "result": "BLD"},
      {"measurement": "concentration at 24 h", "setting": "[7]", "result": 66.5, "unit": "ng/mL"},
      {"measurement": "EC50", "setting": "[8]", "result": 753, "unit": "nM"},
      {"measurement": "fraction unbound at 6 h", "setting": "[9]", "result": "< 0.001"},
      {"measurement": "EC50", "setting": "[10]", "result": 0.5, "unit": "nM"},
      {"measurement": "concentration at 2 h", "setting": "[11]", "result": 783, "unit": "ng/mL"},
      {"measurement": "microsomal CLint at 1 µM", "setting": "[12]", "result": 28, "unit": "µL/min/mg"},
      {"measurement": "concentration at 24 h", "setting": "[13]", "result": 25, "unit": "ng/mL"},
      {"measurement": "concentration at 24 h", "setting": "[14]", "result": 5.2, "unit": "ng/mL"},
      {"measurement": "concentration at 6 h", "setting": "[15]", "result": 540, "unit": "ng/mL"},
      {"measurement": "concentration at 3 h", "setting": "[16]", "result": 67, "unit": "ng/mL"},
      {"measurement": "concentration at 24 h", "setting": "[17]", "result": 776, "unit": "ng/g"},
      {"measurement": "Activity", "setting": "[18]", "result": -33, "unit": "%"},
      {"measurement": "Activity", "setting": "[19]", "result": -77, "unit": "%"},
      {"measurement": "CL/F", "setting": "[20]", "result": 19, "unit": "mL/min/kg"},
      {"measurement": "CL", "setting": "[21]", "result": 25200, "unit": "mL/min/kg"}
    ]}
  ]
}
